The source made the active and inactive calls. The rule behind the calls is not given here.
How the values were obtained:
[1] = molecular target: Trace amine-associated receptor 1 (Mus musculus, UniProt Q923Y8); experiment: Agonist activity at mouse TAAR1 expressed in HEK293 cells coexpressing cAMP BRET biosensor assessed as induction of CAMP production after 20 mins by bioluminescence resonance energy transfer assay; type: functional, cell-based
How it was run: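 HEK-293 cells transiently transfected with mTAAR1 (or empty vector as control) plus EPAC cAMP BRET biosensor. Read started immediately after agonist addition, continuing ~20 min. IBMX 200 μM final present throughout. Initial screen at 10 μM; actives then run as dose-response. Emission read in 465−505 and 515−555 nm windows, acceptor/donor ratio taken. EC50 from nonlinear one-site fit; 4−6 independent experiments, mean ± SEM.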

Mus musculus [2] = experiment: Induction of plasma glucose level in fasted CD1 mouse at 1.32 ug/kg, ip after 15 mins glucorefractometry relative to T0AM; type: functional, organism-based
How it was run: (§1)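 Male CD-1 mice were fasted 4 h (8 to 12 h) and given a single ip dose (1.32, 4 or 11 μg·kg−1) or saline; n = 10 per group. Tail-vein blood glucose was read by glucorefractometer 15 min after injection. One-way ANOVA with Student−Newman−Keuls post hoc test, P < 0.05; mean ± SEM.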

Heart [3] = experiment: Reduction in cardiac out put in male Wistar rat heart assessed as aortic and coronary flow after 30 mins by Cardiac perfusion technique; type: functional, tissue-based; settings: 0.5 h
How it was run: (§2)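 Male Wistar rats (275−300 g) were anesthetized with ether/air and given 1000 U heparin iv (femoral vein). The heart was excised and perfused as a working heart (atrial 20 cm, aortic 100 cm cannulae). After 5 min equilibration, it was perfused 60 min with buffer containing DMSO vehicle or escalating doses in DMSO. Cardiac output = aortic + coronary flow. 30-min values are expressed as % of baseline. IC50 from sigmoidal nonlinear regression; 3−7 hearts per group, mean ± SE.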

[4] = molecular target: Trace amine-associated receptor 1 (Mus musculus) (UniProt Q923Y8); experiment: Agonist activity at mouse TAAR1 expressed in HEK293 cells coexpressing cAMP BRET biosensor assessed as induction of CAMP production after 20 mins by bioluminescence resonance energy transfer assay relative to control; type: functional, cell-based
How it was run: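 Transient co-transfection of HEK-293 cells with mTAAR1 and the EPAC cAMP BRET biosensor; empty vector as control. Assayed with IBMX at 200 μM final. Screened at 10 μM, then dose-response on actives. Read-out is the acceptor/donor ratio from the 465−505 and 515−555 nm windows; time courses read for about 20 min after agonist addition. EC50 from nonlinear regression (one site specific binding); 4−6 independent experiments, mean ± SEM.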

Mus musculus [5] = experiment: Induction of plasma glucose level in fasted CD1 mouse at 4 ug/kg, ip after 15 mins glucorefractometry relative to T1AM; type: functional, organism-based; how it was run: as §1
Heart [6] = experiment: Reduction in cardiac out put in male Wistar rat heart assessed as aortic and coronary flow at 20 to 40 uM after 30 mins by Cardiac perfusion technique; type: functional, tissue-based; how it was run: as §2
Heart [7] = experiment: Reduction in cardiac out put in male Wistar rat heart assessed as aortic and coronary flow measured as rate of duration of experiment at 40 uM by Cardiac perfusion technique; type: functional
Heart [8] = experiment: Reduction in cardiac out put in male Wistar rat heart assessed as aortic and coronary flow at 40 uM within 10 mins by Cardiac perfusion technique relative to control; type: functional

Sequence of Trace amine-associated receptor 1 (Mus musculus) (Q923Y8 whole entry): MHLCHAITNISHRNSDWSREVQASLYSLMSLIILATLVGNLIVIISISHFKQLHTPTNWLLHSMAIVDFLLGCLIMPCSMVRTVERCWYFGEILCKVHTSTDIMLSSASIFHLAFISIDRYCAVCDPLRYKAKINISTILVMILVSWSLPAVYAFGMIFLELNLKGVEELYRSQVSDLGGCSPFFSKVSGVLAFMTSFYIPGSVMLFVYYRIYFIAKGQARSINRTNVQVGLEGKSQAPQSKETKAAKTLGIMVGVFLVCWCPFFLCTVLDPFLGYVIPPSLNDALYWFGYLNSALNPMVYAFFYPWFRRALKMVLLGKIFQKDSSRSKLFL
Sequence of Trace amine-associated receptor 1 (Q923Y8 whole entry): as above

SMILES | EC50 [1] | Activity (Mus musculus [2]) | IC50 (Heart [3]) | Emax [4] | further results
NCCc1ccccc1 [PHENETHYLAMINE] | 138 nM | – | – | – | –
Cc1cc(OCC(=O)O)ccc1Cc1ccc(N)cc1 | – | Active | 30 µM | – | –
NCCOc1ccc(Cc2ccc(O)cc2)cc1 | 2200 nM | – | – | 80% | –
Cc1cc(OCCN)ccc1Cc1ccc(N)cc1 | 240 nM | – | 30 µM | 75% | Activity (Mus musculus [5]): Active; inhibition (Heart [6]): Active; Time (Heart [7]): 1 h; inhibition at 40 µM (Heart [8]): 60%
Nc1ccc(Cc2ccc(OCC(=O)O)cc2)cc1 | – | inactive | 30 µM | – | –
NCCOc1ccc(Cc2ccc(N)cc2)cc1 | 1700 nM | inactive | 34 µM | 40% | –
NCCc1ccc(Cc2ccc(N)cc2)cc1 | 800 nM | – | – | 100% | –
NCCc1ccc(Oc2ccc(O)cc2)c(I)c1 | 189 nM | – | 27 µM | – | –

Source: ChEMBL document CHEMBL3580610, “Design, Synthesis, and Evaluation of Thyronamine Analogues as Novel Potent Mouse Trace Amine Associated Receptor 1 (mTAAR1) Agonists” (J Med Chem, 2015)
